# Only some compounds are listed: those with a hit (about 2.2% of all), similar ones and a draw of the others.
# Ins promoter up = MIN6 insulin promoter up-regulation; 190,000 tested, 0.3% active; MIN6 insulin promoter-GFP reporter, high-content imaging; hits give high values; z-score at 5 µM;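 active means z-score above 3 at 5 µM with at least 500 cells counted in the well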
# Hsp70 activator = transcriptional activators of Hsp70; HeLa Hsp70 promoter luciferase reporter, luminescence; scaled: vehicle 0, proteasome-inhibitor control 100%; activation, % at 10 µM; 200,000 tested, 0.04% active; AID 1203;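 active means activation above the mean across all tested compounds plus 3 SD, cutoff set per campaign, cut at about 5.5% in these data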;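 further: 100% = MG132 at 30 µM as the positive control and 0% = DMSO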
# INS promoter inh = TRM-6 insulin promoter activity inhibition. TRM-6 cells (human fetal islet line), insulin promoter-eGFP reporter, imaging; reporter expression induced with tamoxifen. inhibition, % at 2 µM. 130,000 tested, 0.9% active. AID 1273;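 active means inhibition above the mean plus 3 SD, with well images judged a real hit on visual review, cut at about 60% in these data, passing the limit was not always enough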
# Wee1 degr inh = blocks degradation of human Wee1 kinase. P30291. HeLa Luc-Wee1K328M stability, luciferase luminescence; 100% = proteasome inhibitor MG132 effect. reporter increase, % at 5 µM. 220,000 tested, 1.2% active. AID 1321;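 active means activation above the mean of all tested compounds plus 3 SD, set per screening run, cut at about 8.8% in these data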;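 further: cells exposed to compound for 20 h before luminescence read; 0% = DMSO alone and 100% = MG132 at 30 µM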
# RBBP9 inh = inhibitors of human serine hydrolase RBBP9; O75884; recombinant RBBP9, FP-Rh probe fluorescence polarization; inhibition, % at 7.94 µM; 220,000 tested, 0.2% active; AID 1515;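 active means inhibition above the campaign mean of all tested compounds plus 3 SD, cut at about 14% in these data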;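 further: plate controls were DMSO wells with RBBP9 for no effect and wells lacking RBBP9 protein for full effect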
# Target sequence (O75884 whole entry, looked up): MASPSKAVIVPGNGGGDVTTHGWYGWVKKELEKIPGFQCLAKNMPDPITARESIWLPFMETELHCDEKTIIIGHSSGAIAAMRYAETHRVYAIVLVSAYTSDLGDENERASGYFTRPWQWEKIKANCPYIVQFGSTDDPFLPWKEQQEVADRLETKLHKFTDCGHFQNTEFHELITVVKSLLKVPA
#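 Test system – recombinant human RBBP9 · Input – RBBP9 2.5 µM in dispensing solution, pre-mixing · Medium – Tris buffer pH 8.0, NaCl, Pluronic · Schedule – preincubation 30 min plus labeling 45 min at 25 °C · Measured by – fluorescence polarization · Measure – % inhibition · Controls – DMSO and no-protein wells · Replicates – one well per compound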
# MDM2 E3 inh = inhibitors of human Mdm2 E3 ubiquitin ligase. signal enhancement, % at 5 µM. cell-based MDM2 ubiquitination luciferase reporter, 2 h; 0 = plate control, 100 = twice control, blank-subtracted. 210,000 tested, 0.11% active. AID 1230;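 active means signal enhancement of 30% or more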;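 further: luminescence tracks abundance of the self-degrading MDM2-luciferase fusion protein; higher signal means inhibition of MDM2 E3 ligase activity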
# Target sequence (Q00987 whole entry, looked up, the tested form may be a part): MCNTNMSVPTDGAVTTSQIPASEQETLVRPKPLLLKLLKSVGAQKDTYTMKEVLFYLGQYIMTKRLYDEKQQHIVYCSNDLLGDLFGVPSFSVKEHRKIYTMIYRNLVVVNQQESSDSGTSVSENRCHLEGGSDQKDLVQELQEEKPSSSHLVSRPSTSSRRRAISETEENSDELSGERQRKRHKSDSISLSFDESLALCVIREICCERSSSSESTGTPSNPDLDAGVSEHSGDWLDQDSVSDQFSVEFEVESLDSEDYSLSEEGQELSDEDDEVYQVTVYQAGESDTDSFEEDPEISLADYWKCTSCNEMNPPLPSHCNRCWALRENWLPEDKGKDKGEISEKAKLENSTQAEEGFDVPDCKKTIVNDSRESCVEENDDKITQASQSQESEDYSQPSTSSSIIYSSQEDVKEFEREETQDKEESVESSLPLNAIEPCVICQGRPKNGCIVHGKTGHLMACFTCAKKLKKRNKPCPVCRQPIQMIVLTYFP
#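 System: stable MDM2–luciferase fusion reporter cells / Input: 2000 cells seeded into each well / Schedule: 4 h settle plus 2 h compound, 37 °C / Compound: single-point 5 µM / Buffer or medium: cells held in DMEM / Benchmarks: control and blank well means / Evaluation: percent signal gain over controls, blank-subtracted / Measured by: luciferase luminescence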
# Starred values were filed as active, the others as inactive; . = no result given.
SMILES,Ins promoter up,Hsp70 activator,INS promoter inh,Wee1 degr inh,RBBP9 inh,MDM2 E3 inh
CCc1cc(C(=O)OC)c(NC(=O)CC2Nc3cc(C)c(C)cc3NC2=O)s1 (stereo not given),0.06,-0.2,2.7,-3.0,-7.2,-3.0
CC(=O)NC(C)C(=O)OCc1ccc(Cl)cc1Cl (stereo not given),-0.41,-0.1,11.7,-3.1,-9.4,-17.4
NC(=O)NC(c1ccccc1)c1cccc2ccccc12 (stereo not given),0.23,0.0,-22.6,-1.8,3.5,-5.0
CC(C)OP(=O)(OC(C)C)C(C)NC(=O)Cc1ccccc1 (stereo not given),-1.22,-0.4,81.8*,-2.7,2.2,0.2
CC1=C(C(=O)Nc2ccc(Br)cc2)C(c2ccco2)NC(=O)N1 (stereo not given),0.77,-0.2,67.7*,1.9,4.3,-21.1
Cn1c(/C=C(\C#N)C(N)=S)ccc1-c1ccc(Br)cc1,-0.82,-0.2,.,7.4,-1.6,-15.3
CCCCCC(=O)Nc1c(-c2ccc(OC)cc2)c(=O)c2ccccc2n1C,0.68,-0.4,-19.4,9.9*,-4.5,8.8
CN(c1cccnc1)c1ncnc2[nH]ncc12,-0.62,.,.,2.9,-1.5,0.8
O=C(Cn1cnc2ccccc2c1=O)Nc1ccc(-c2nnc3n2CCCCC3)cc1,.,-0.1,92.9*,0.2,-2.4,-7.2
COc1ccc(C2c3c(-c4ccccc4)n[nH]c3C(=O)N2c2ccc(C(=O)O)cc2)cc1 (stereo not given),0.22,.,.,-1.4,-13.3,-4.5
O=C(CCCn1c(=O)[nH]c2ccccc2c1=O)N1CCN(c2ccccn2)CC1,0.19,-0.3,45.0,-1.4,-4.0,.
CC(C)Nc1nc(NC(C)C)nc(N(C)C(N)=O)n1,0.15,-0.2,72.7*,3.2,-2.5,-5.5
O=C(CCCCn1c(=O)[nH]c2ccccc2c1=O)NCCc1c[nH]c2ccccc12,0,-0.1,30.0,2.7,-9.1,.
CC1(C)c2cc(Cl)ccc2-n2c1cc(O)c(-c1ccccc1)c2=O,-1,.,.,1.9,-7.4,-15.7
COc1ccccc1Nc1nc(Cl)c(C=O)s1,3.19*,0.2,.,-1.7,-2.5,-3.7
Cc1cc(C(=O)Nc2cccc3ccccc23)n(-c2ccccc2)n1,-1.23,-0.2,13.3,5.3,6.9,41.6*
Cc1cc(C)c(C(=O)O)c(CC(C)(C)C(=O)O)c1,3.14*,.,.,1.2,-3.3,-16.4
CCOC(=O)C1=C(C)NC(=O)NC1c1ccc(N(CC)CC)cc1 (stereo not given),0,0.5,.,1.1,-4.6,0.5
COc1ccc(OC)c(C(=O)c2ccccc2)c1,.,-0.3,81.0*,-1.2,0.1,-1.9
Cc1ccc(NC(=O)CC(O)(C(F)(F)F)C(F)(F)F)cc1,-0.26,0.2,76.9*,2.6,-2.1,.
O=C(CSc1ccc(Cl)cc1)NC1CCCC1,0.3,-0.3,.,7.4,7.4,-10.0
Cc1ccc(-c2nnn(CC(=O)N(CC3CCCO3)C(C(=O)NC3CCCC3)c3ccc(F)cc3)n2)o1 (stereo not given),0.36,-0.3,-500.0,2.5,-3.6,-13.0
O=C(NNC(=O)c1cccnc1)NC1CCCCC1,-0.43,-0.5,.,0.3,-4.4,-8.7
CC(C)C1S/C(=N/N=C/c2ccco2)NC1=O (stereo not given),3.25*,-0.1,-43.3,-0.2,-10.0,-15.9
CCOC(=O)N1CCN(C(=O)CSc2ccc(-c3ccncc3)nn2)CC1,-1.11,0.0,75.0*,-0.4,-10.5,-3.8
SMILES,Ins promoter up,Hsp70 activator,INS promoter inh,Wee1 degr inh,RBBP9 inh,MDM2 E3 inh
O=C(Cn1cnc2c(nnn2-c2cccc(Cl)c2)c1=O)NCc1ccccc1,-0.16,-0.1,.,4.1,6.9,0.5
CCc1nnc(NC(=O)C2CCC(CNc3c(N4CCC(C)CC4)c(=O)c3=O)CC2)s1 (stereo not given),-0.24,.,.,4.2,-8.2,-2.5
Cc1[nH]c2ccccc2c1Cc1nnc(SCC(N)=O)o1,4.82*,-0.3,-110.0,0.3,7.5,-10.8
Nc1ccccc1NC1CCCCC1,0.15,-0.2,-17.6,0.5,-0.5,-2.8
O=C1CC(=O)N(CCNc2ncc(C(F)(F)F)cc2Cl)C(=O)N1,2.04,-0.3,-16.1,-2.2,-9.0,-21.4
O=C(CSc1nnc(-c2ccncc2)n1Cc1ccccc1)NC1CCCCC1,0.17,.,.,2.1,1.6,.
Cc1cc(C)cc(-n2nc(C)cc2N)c1,.,0.3,72.2*,-0.6,-3.0,4.2
CC(C)CNC(=O)COC(=O)c1ccc(F)cc1Cl,-0.57,0.0,58.3,-2.5,-9.8,-5.8
O=C(Nc1c2c(nc3ccccc13)CCCC2)c1ccccc1F,0.4,-0.1,64.3*,-1.8,-2.3,9.4
CC1CCC/C(=C\Nc2ccc(O)cc2)C1=O (stereo not given),0.6,0.3,50.0,0.4,14.3*,-1.3
O=C(CN1CCN(Cc2ccccc2Cl)CC1)N/N=C/C=C/c1ccccc1[N+](=O)[O-],-0.95,-0.3,2.9,-2.2,-1.0,-2.0
C/C(=N\S(=O)(=O)c1ccc(C)cc1)N1CCN(S(=O)(=O)c2ccccc2)C1,3.52*,-0.3,.,-2.0,-3.4,-7.3
Cc1ccc(/C=C/c2nc3ccccc3[nH]2)o1,-0.52,-0.1,71.4*,1.4,-6.8,-53.6
CC(C)(C)c1ccc(NC(=O)Nc2ccc(F)cc2)cc1,.,0.0,30.0,9.6*,-4.6,-17.5
O=C(NCc1n[nH]c(=S)n1-c1cccc(Cl)c1)c1ccc(S(=O)(=O)N2CCCC2)cc1,1.53,0.0,-27.3,11.4*,-8.4,-10.7
C=CCn1c(SCc2csc(C)n2)nc2sc3c(c2c1=O)CCCCC3,-0.42,-0.2,34.5,-1.2,-1.7,-7.7
COc1ccc(NC(=O)C2CC(=O)N/C(=N/N=C/c3ccco3)S2)cc1 (stereo not given),0.32,.,.,9.4*,-0.9,-6.7
COc1cccc2c(=O)n(CC(=O)Nc3cccc(F)c3)ccc12,3.43*,0.0,.,0.3,-6.2,-18.7
O=C1c2cccc3cccc(c23)C(=O)N1/N=C/c1ccc(O)cc1O,0.43,0.0,-10.3,2.1,-3.1,-5.7
O=C(c1ccc(-c2ccc([N+](=O)[O-])cc2Cl)o1)N1CCOCC1,-0.15,0.1,.,10.8*,9.3,5.4
CN1CCN(C(=S)c2cn(Cc3ccc(Br)cc3)c3ccccc23)CC1,-0.29,-0.2,-33.3,1.1,-2.2,-4.5
O=C(Cc1sc(Nc2ccccc2)nc1-c1ccccc1)NCc1ccccn1,-0.38,0.5,-45.5,9.1*,-1.8,-11.2
CN(C)S(=O)(=O)c1ccc(S(=O)(=O)N(Cc2ccco2)Cc2ccccc2Cl)cc1,-1.09,-0.4,-17.1,1.1,-6.1,3.3

# Screens (PubChem)
